Measured values from ChEMBL document CHEMBL4715758, “Hit-to-Lead Optimization of a Novel Class of Potent, Broad-Spectrum Trypanosomacides” (J Med Chem, 2016).
Calls of active or inactive are those of the source. The rule behind the calls is not given here.

System: Trypanosoma brucei brucei
Assay: Antitrypanosomal activity against Trypanosoma brucei brucei Lister 427 strain blood stream forms incubated for 48 hrs by resazurin dye based fluorescence assay
Assay type: functional, organism-based
Details: Lister 427, 48 h

SMILES	IC50
O=C(NCCc1csc(-c2cccs2)n1)C1CCCC1	2400 nM
CC(C)NC(=O)NCCc1csc(-c2ccccc2)n1	900 nM
O=C(NCCc1csc(-c2ccccn2)n1)C1CCCC1	4000 nM
O=C(NCCc1csc(-c2ccccc2)n1)c1ccoc1	350 nM
CC(C)N(C(=O)NCCc1csc(-c2ccccc2)n1)C(C)C	9600 nM
N#Cc1ccc(-c2nc(CCNC(=O)N3CCCCC3)cs2)cc1	330 nM
C#Cc1cccc(C(=O)NCCc2csc(-c3ccccc3)n2)c1	760 nM
N#Cc1ccccc1-c1nc(CCNC(=O)N2CCCCC2)cs1	560 nM
COc1ccccc1C(=O)NCCc1csc(-c2ccccc2)n1	10600 nM
O=C(NCCc1csc(-c2ccccc2)n1)OCC1CC1	970 nM
O=C(NCCc1csc(-c2cccnc2)n1)C1CCCC1	6600 nM
CS(=O)(=O)c1cccc(C(=O)NCCc2csc(-c3ccccc3)n2)c1	8500 nM
O=C(NCCc1csc(-c2ccccc2)n1)c1ccccc1O	2300 nM
Cc1ccc(C(=O)NCCc2csc(-c3ccccc3)n2)o1	1900 nM
O=C(NCCc1csc(-c2ccccc2)n1)C1CC2C=CC1O2 (racemic)	5500 nM
Cc1ccccc1C(=O)NCCc1csc(-c2ccccc2)n1	3300 nM
Cc1ccccc1-c1nc(CCNC(=O)N2CCCCC2)cs1	190 nM
Cc1cccc(C(=O)NCCc2csc(-c3ccccc3)n2)c1	3900 nM
COc1ccccc1-c1nc(CCNC(=O)N2CCCCC2)cs1	500 nM
CC(C)N(C)C(=O)NCCc1csc(-c2ccccc2)n1	390 nM

SMILES	IC50
Cc1ccc(-c2nc(CCNC(=O)N3CCCCC3)cs2)cc1	3700 nM
CCN(CC)C(=O)NCCc1csc(-c2ccccc2)n1	260 nM
CC(C)(C)C(=O)NCCc1csc(-c2ccccc2)n1	1700 nM
O=C(NCCc1csc(-c2ccccc2)n1)c1ccon1	740 nM
CC(C)C(=O)NCCc1csc(-c2ccccc2)n1	5300 nM
O=C(NCCc1csc(-c2ccccc2)n1)c1cscn1	1200 nM
O=C(NCCc1csc(-c2ccccc2)n1)OC1CCCC1	300 nM
COc1cccc(-c2nc(CCNC(=O)N3CCCCC3)cs2)c1	670 nM
O=C(NCCc1csc(-c2ccc(Cl)cc2)n1)N1CCCCC1	1500 nM
COc1cccc(C(=O)NCCc2csc(-c3ccccc3)n2)c1	1900 nM
O=C(NCCc1csc(-c2ccccc2)n1)c1cnccn1	4100 nM
CC(C)OC(=O)NCCc1csc(-c2ccccc2)n1	220 nM
O=C(NCCc1csc(-c2ccccc2)n1)C1CCOCC1	5000 nM
C[Si](C)(C)C#Cc1cccc(C(=O)NCCc2csc(-c3ccccc3)n2)c1	3600 nM
O=C(NCCc1csc(-c2cccc(Cl)c2)n1)N1CCCCC1	160 nM
O=C(NCCc1csc(-c2ccncc2)n1)C1CCCC1	9100 nM
N#Cc1cccc(-c2nc(CCNC(=O)N3CCCCC3)cs2)c1	280 nM
O=C(NCCc1csc(-c2ccccc2)n1)n1cccc1	1100 nM
O=C(NCCc1csc(-c2ccccc2)n1)c1cc(Br)co1	2500 nM

System: Trypanosoma cruzi
Assay: Antitrypanosomal activity against Trypanosoma cruzi Tulahuen strain trypomastigotes infected in rat H9c2 cells incubated for 72 hrs by DRAQ5 DNA dye based imaging analysis
Assay type: functional, organism-based
Details: H9c2, 72 h

SMILES	IC50
O=C(NCCc1csc(-c2ccncc2)n1)c1ccccc1	32000 nM
O=C(NCCc1csc(-c2cccs2)n1)C1CCCC1	10000 nM
O=C(NCCc1csc(-c2ccccc2)n1)c1cccnc1	2500 nM
CC(C)NC(=O)NCCc1csc(-c2ccccc2)n1	1600 nM
CC(C)N(C(=O)NCCc1csc(-c2ccccc2)n1)C(C)C	32000 nM
O=C(NCCc1csc(-c2ccccc2)n1)c1ccco1	2000 nM
O=C(NCCc1csc(-c2ccccc2)n1)c1ccc2ccccc2c1	16000 nM
O=C(NCCc1csc(-c2ccccn2)n1)c1ccccc1	6300 nM
N#Cc1ccccc1-c1nc(CCNC(=O)N2CCCCC2)cs1	790 nM
COc1ccccc1C(=O)NCCc1csc(-c2ccccc2)n1	10000 nM
O=C(NCCc1csc(-c2ccccc2)n1)OCC1CC1	3200 nM
O=C(NCCc1csc(-c2cccnc2)n1)C1CCCC1	20000 nM
CS(=O)(=O)c1cccc(C(=O)NCCc2csc(-c3ccccc3)n2)c1	40000 nM
O=C(NCCc1csc(-c2ccccc2)n1)c1ccccc1O	7900 nM
O=C(NCCc1csc(-c2cccnc2)n1)c1ccccc1	40000 nM
Cc1ccccc1C(=O)NCCc1csc(-c2ccccc2)n1	3200 nM
N#Cc1cccc(C(=O)NCCc2csc(-c3ccccc3)n2)c1	790 nM
Cc1cccc(C(=O)NCCc2csc(-c3ccccc3)n2)c1	6300 nM
CC(C)N(C)C(=O)NCCc1csc(-c2ccccc2)n1	1000 nM

SMILES	IC50
CCN(CC)C(=O)NCCc1csc(-c2ccccc2)n1	1000 nM
O=S(=O)(NCCc1csc(-c2ccccc2)n1)N1CCCC1	32000 nM
CC(C)(C)C(=O)NCCc1csc(-c2ccccc2)n1	6300 nM
O=C(NCCc1csc(-c2ccccc2)n1)c1ccon1	2500 nM
CC(C)C(=O)NCCc1csc(-c2ccccc2)n1	40000 nM
O=C(NCCc1csc(-c2ccccc2)n1)c1ccncc1	40000 nM
O=C(NCCc1csc(-c2ccccc2)n1)N1CCOCC1	3200 nM
O=C(NCCc1csc(-c2ccccc2)n1)OC1CCCC1	400 nM
O=C(NCCc1csc(-c2ccccc2)n1)c1ccc[nH]1	6300 nM
O=C(NCCc1csc(-c2ccccc2)n1)c1cccs1	400 nM
COc1cccc(C(=O)NCCc2csc(-c3ccccc3)n2)c1	3200 nM
O=C(NCCc1csc(-c2ccccc2)n1)c1cnccn1	32000 nM
CC(C)OC(=O)NCCc1csc(-c2ccccc2)n1	400 nM
O=C(NCCc1csc(-c2ccccc2)n1)N1CCCCCC1	120 nM
O=C(NCCc1csc(-c2ccccc2)n1)C1CCCCC1	320 nM
C[Si](C)(C)C#Cc1cccc(C(=O)NCCc2csc(-c3ccccc3)n2)c1	2000 nM
O=C(NCCc1csc(-c2ccncc2)n1)C1CCCC1	32000 nM
O=C(NCCc1csc(-c2ccccc2)n1)c1cc(Br)co1	5000 nM
O=S(=O)(NCCc1csc(-c2ccccc2)n1)c1ccccc1	20000 nM

System: Trypanosoma brucei brucei
Assay: Antitrypanosomal activity against Trypanosoma brucei brucei Lister 427 strain blood stream form assessed as parasite growth inhibition at 10 uM incubated for 48 hrs by resazurin dye based fluorescence assay relative to control
Assay type: functional
Details: not given
Summary of the method: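 Alamar Blue (resazurin) growth-inhibition screen against T. b. brucei at 10 μM, the same assay used to find the original hit. Compounds reaching 50% or greater inhibition were then taken into concentration–response testing for IC50.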

SMILES	inhibition
O=S(=O)(NCCc1csc(-c2ccccc2)n1)N1CCCC1	inactive
O=S(=O)(NCCc1csc(-c2ccccc2)n1)c1ccccc1	inactive

Same assay, conditions: Lister 427, 48 h

SMILES	inhibition at 10 µM
O=C(NCCc1csc(-c2ccccc2)n1)c1ccc(Cl)cc1	< 50%
O=C(NCCc1csc(-c2ccccc2)n1)c1cccc(O)c1	< 50%
O=C(NCCc1csc(-c2ccccc2)n1)c1ccc2ccccc2c1	< 50%
O=C(CC1CC2CCC1C2)NCCc1csc(-c2ccccc2)n1 (racemic)	< 50%
CC(C)(C)OC(=O)NCCc1csc(-c2ccccc2)n1	< 50%
O=C(NCCc1csc(-c2ccccc2)n1)c1cccc2ccccc12	< 50%
COc1ccc(C(=O)NCCc2csc(-c3ccccc3)n2)cc1	< 50%
N#Cc1ccccc1C(=O)NCCc1csc(-c2ccccc2)n1	< 50%
O=C(Cc1ccccc1)NCCc1csc(-c2ccccc2)n1	< 50%

System: not listed separately
Assay: Selectivity index, ratio of IC50 for cytotoxicity against human HEK293 cells assessed as reduction in cell viability to IC50 for antitrypanosomal activity against Trypanosoma brucei brucei Lister 427 blood stream form
Assay type: toxicity, cell-based
Details: read-out: Ratio IC50

SMILES	selectivity ratio
O=C(NCCc1csc(-c2cccs2)n1)C1CCCC1	35
CC(C)NC(=O)NCCc1csc(-c2ccccc2)n1	93
O=C(NCCc1csc(-c2ccccn2)n1)C1CCCC1	21
O=C(NCCc1csc(-c2ccccc2)n1)c1ccoc1	240
CC(C)N(C(=O)NCCc1csc(-c2ccccc2)n1)C(C)C	10
N#Cc1ccc(-c2nc(CCNC(=O)N3CCCCC3)cs2)cc1	125
C#Cc1cccc(C(=O)NCCc2csc(-c3ccccc3)n2)c1	27
N#Cc1ccccc1-c1nc(CCNC(=O)N2CCCCC2)cs1	148
COc1ccccc1C(=O)NCCc1csc(-c2ccccc2)n1	2
O=C(NCCc1csc(-c2ccccc2)n1)OCC1CC1	86
O=C(NCCc1csc(-c2cccnc2)n1)C1CCCC1	13
CS(=O)(=O)c1cccc(C(=O)NCCc2csc(-c3ccccc3)n2)c1	4.9
O=C(NCCc1csc(-c2ccccc2)n1)c1ccccc1O	18
Cc1ccc(C(=O)NCCc2csc(-c3ccccc3)n2)o1	22
O=C(NCCc1csc(-c2ccccc2)n1)C1CC2C=CC1O2 (racemic)	15
Cc1ccccc1C(=O)NCCc1csc(-c2ccccc2)n1	2.5
Cc1ccccc1-c1nc(CCNC(=O)N2CCCCC2)cs1	439
Cc1cccc(C(=O)NCCc2csc(-c3ccccc3)n2)c1	21
COc1ccccc1-c1nc(CCNC(=O)N2CCCCC2)cs1	168
CC(C)N(C)C(=O)NCCc1csc(-c2ccccc2)n1	212

SMILES	selectivity ratio
Cc1ccc(-c2nc(CCNC(=O)N3CCCCC3)cs2)cc1	22
CCN(CC)C(=O)NCCc1csc(-c2ccccc2)n1	320
CC(C)(C)C(=O)NCCc1csc(-c2ccccc2)n1	50
O=C(NCCc1csc(-c2ccccc2)n1)c1ccon1	113
CC(C)C(=O)NCCc1csc(-c2ccccc2)n1	16
O=C(NCCc1csc(-c2ccccc2)n1)c1cscn1	68
O=C(NCCc1csc(-c2ccccc2)n1)OC1CCCC1	280
COc1cccc(-c2nc(CCNC(=O)N3CCCCC3)cs2)c1	62
O=C(NCCc1csc(-c2ccc(Cl)cc2)n1)N1CCCCC1	55
COc1cccc(C(=O)NCCc2csc(-c3ccccc3)n2)c1	26
O=C(NCCc1csc(-c2ccccc2)n1)c1cnccn1	20
CC(C)OC(=O)NCCc1csc(-c2ccccc2)n1	385
O=C(NCCc1csc(-c2ccccc2)n1)C1CCOCC1	17
C[Si](C)(C)C#Cc1cccc(C(=O)NCCc2csc(-c3ccccc3)n2)c1	2.9
O=C(NCCc1csc(-c2cccc(Cl)c2)n1)N1CCCCC1	511
O=C(NCCc1csc(-c2ccncc2)n1)C1CCCC1	9
N#Cc1cccc(-c2nc(CCNC(=O)N3CCCCC3)cs2)c1	149
O=C(NCCc1csc(-c2ccccc2)n1)n1cccc1	38
O=C(NCCc1csc(-c2ccccc2)n1)c1cc(Br)co1	12

System: not listed separately
Assay: Selectivity index, ratio of IC50 for cytotoxicity against rat H9c2 cells assessed as reduction in cell viability to IC50 for antitrypanosomal against Trypanosoma cruzi Tulahuen trypomastigotes infected in rat H9c2 cells
Assay type: toxicity, cell-based
Details: read-out: Ratio IC50

SMILES	selectivity ratio
O=C(NCCc1csc(-c2cccs2)n1)C1CCCC1	> 5
CC(C)NC(=O)NCCc1csc(-c2ccccc2)n1	> 31
CC(C)N(C(=O)NCCc1csc(-c2ccccc2)n1)C(C)C	> 1.5
O=C(NCCc1csc(-c2ccccc2)n1)c1ccc2ccccc2c1	> 3.1
N#Cc1ccccc1-c1nc(CCNC(=O)N2CCCCC2)cs1	> 63
COc1ccccc1C(=O)NCCc1csc(-c2ccccc2)n1	> 5
O=C(NCCc1csc(-c2ccccc2)n1)OCC1CC1	> 15
O=C(NCCc1csc(-c2cccnc2)n1)C1CCCC1	> 2.5
CS(=O)(=O)c1cccc(C(=O)NCCc2csc(-c3ccccc3)n2)c1	> 1.2
O=C(NCCc1csc(-c2ccccc2)n1)c1ccccc1O	> 3
Cc1ccccc1C(=O)NCCc1csc(-c2ccccc2)n1	> 15
Cc1cccc(C(=O)NCCc2csc(-c3ccccc3)n2)c1	> 7.9
CC(C)N(C)C(=O)NCCc1csc(-c2ccccc2)n1	> 50
CCN(CC)C(=O)NCCc1csc(-c2ccccc2)n1	> 50
CC(C)(C)C(=O)NCCc1csc(-c2ccccc2)n1	> 7.9
O=C(NCCc1csc(-c2ccccc2)n1)c1ccon1	> 19
CC(C)C(=O)NCCc1csc(-c2ccccc2)n1	> 1.2
O=C(NCCc1csc(-c2ccccc2)n1)OC1CCCC1	> 125
COc1cccc(C(=O)NCCc2csc(-c3ccccc3)n2)c1	> 15
O=C(NCCc1csc(-c2ccccc2)n1)c1cnccn1	> 1.5
CC(C)OC(=O)NCCc1csc(-c2ccccc2)n1	> 125
C[Si](C)(C)C#Cc1cccc(C(=O)NCCc2csc(-c3ccccc3)n2)c1	> 12
O=C(NCCc1csc(-c2ccncc2)n1)C1CCCC1	> 1.5
O=C(NCCc1csc(-c2ccccc2)n1)c1cc(Br)co1	> 10
